Measurements taken from ChEMBL document CHEMBL1151249, “Cytotoxic and antimicrobial constituents of the bark of Diospyros maritima collected in two geographical locations in Indonesia” (J Nat Prod, 2004).
≈ marks a conversion by molar mass, not a printed value. Calls of active or inactive are those of the source. No cut-off for these calls is given here.

What was measured:
[1] = system: Micrococcus luteus; test: Antimicrobial activity against Micrococcus luteus after 18 hrs by zone-of-inhibition assay; type: functional, organism-based
[2] = system: KB; test: Antitumor activity against human KB cell xenografted mouse by hollow fiber assay; type: functional, cell-based
How it was run: (§1)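 Hollow fiber assay in mice with KB, LNCaP or Lu1 cells in fibers implanted at intraperitoneal and subcutaneous sites. Mice were treated by injection at doses from 1.25 to 10 mg/kg or up to 50 mg/kg. Tumor cell growth inhibition in the fibers was assessed at each site.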

[3] = system: Saccharomyces cerevisiae; test: Antifungal activity against Saccharomyces cerevisiae after 18 hrs by zone-of-inhibition assay; type: functional, organism-based
[4] = system: Aspergillus niger; test: Antifungal activity against Aspergillus niger after 18 hrs by zone-of-inhibition assay; type: functional, organism-based
[5] = system: Cryptococcus neoformans; test: Antifungal activity against Cryptococcus neoformans assessed as 99.9 % growth inhibition after 18 hrs by zone-of-inhibition assay; type: functional
[6] = system: Aspergillus niger; test: Antifungal activity against Aspergillus niger assessed as 99.9 % growth inhibition after 18 hrs by zone-of-inhibition assay; type: functional
[7] = system: KB; test: Cytotoxicity against human KB cells; type: functional, cell-based; conditions: read-out: ED50 (the source's name)
[8] = system: Lu1; test: Cytotoxicity against human Lu1 cells; type: functional; conditions: read-out: ED50 (the source's name)
[9] = system: Mus musculus; test: Toxicity in human KB cell xenografted mouse at 50 mg/kg; type: organism-based; parameters: dose 50 mg/kg; conditions: in vivo
[10] = system: Mus musculus; test: Toxicity in human LU1 cell xenografted mouse at 50 mg/kg; type: organism-based; parameters: dose 50 mg/kg; conditions: in vivo
[11] = system: Candida albicans; test: Antifungal activity against Candida albicans after 18 hrs by zone-of-inhibition assay; type: functional, organism-based; conditions: Candida albicans, 18 h
[12] = system: Staphylococcus aureus; test: Antimicrobial activity against Staphylococcus aureus after 18 hrs by zone-of-inhibition assay; type: functional, organism-based
[13] = system: LNCaP; test: Cytotoxicity against human LNCAP cells; type: functional; conditions: read-out: ED50 (the source's name)
[14] = system: Mycolicibacterium smegmatis; test: Antimicrobial activity against Mycobacterium smegmatis assessed as 99.9 % growth inhibition after 18 hrs by zone-of-inhibition assay; type: functional
[15] = system: Mus musculus; test: Toxicity in human LNCaP cell xenografted mouse at 50 mg/kg; type: organism-based; parameters: dose 50 mg/kg; conditions: in vivo
[16] = system: Saccharomyces cerevisiae; test: Antifungal activity against Saccharomyces cerevisiae assessed as 99.9 % growth inhibition after 18 hrs by zone-of-inhibition assay; type: functional
[17] = system: LNCaP; test: Antitumor activity against human LNCAP cell xenografted mouse by hollow fiber assay; type: functional, cell-based; how it was run: as §1
[18] = system: Micrococcus luteus; test: Antimicrobial activity against Micrococcus luteus assessed as 99.9 % growth inhibition after 18 hrs by zone-of-inhibition assay; type: functional
[19] = system: Candida albicans; test: Antimicrobial activity against Candida albicans assessed as 99.9 % growth inhibition after 18 hrs by zone-of-inhibition assay; type: functional
[20] = system: Cryptococcus neoformans; test: Antifungal activity against Cryptococcus neoformans after 18 hrs by zone-of-inhibition assay; type: functional, organism-based; conditions: Cryptococcus neoformans, 18 h
[21] = system: Staphylococcus aureus; test: Antimicrobial activity against Staphylococcus aureus assessed as 99.9 % growth inhibition after 18 hrs by zone-of-inhibition assay; type: functional
[22] = Cytotoxicity against human HUVEC; type: cell-based; conditions: HUVEC cells, read-out: ED50 (the source's name)
[23] = system: Lu1; test: Antitumor activity against human Lu1 cell xenografted mouse by hollow fiber assay; type: functional, cell-based; how it was run: as §1
[24] = system: Mycolicibacterium smegmatis; test: Antimicrobial activity against Mycobacterium smegmatis after 18 hrs by zone-of-inhibition assay; type: functional, organism-based
[25] = system: Mycobacterium avium; test: Antimicrobial activity against Mycobacterium avium after 18 hrs by zone-of-inhibition assay; type: functional, organism-based

SMILES: CC1=CC(=O)c2c(O)ccc(-c3ccc(O)c4c3C(=O)C(C)=CC4=O)c2C1=O [MARITINONE]
- IC50 [1]: 200 µg/mL (≈ 534 µM)
- Activity [2]: inactive
- IC50 [3]: 9 µg/mL (≈ 24 µM)
- IC50 [4]: 40 µg/mL (≈ 107 µM)
- Activity [5]: 200 µg/mL
- Activity [6]: >1000 µg/mL
- EC50 [7]: 0.3 µg/mL (≈ 0.801 µM)
- EC50 [8]: 1.4 µg/mL (≈ 3.74 µM)
- Activity [9]: Toxic
- Activity [10]: Toxic
- IC50 [11]: 40 µg/mL (≈ 107 µM)
- IC50 [12]: 9 µg/mL (≈ 24 µM)
- EC50 [13]: 2.2 µg/mL (≈ 5.88 µM)
- Activity [14]: 80 µg/mL
- Activity [15]: Toxic
- Activity [16]: 80 µg/mL
- Activity [17]: inactive
- Activity [18]: >1000 µg/mL
- Activity [19]: 40 µg/mL
- IC50 [20]: 20 µg/mL (≈ 53.4 µM)
- Activity [21]: 300 µg/mL
- CC50 [22]: 2.2 µg/mL (≈ 5.88 µM)
- Activity [23]: inactive
- IC50 [24]: 20 µg/mL (≈ 53.4 µM)
- IC50 [25]: 600 µg/mL (≈ 1600 µM)
